The nature of assay [1]: Her2 expression decrease, cell viability multiplex – SKBR3 breast tumor cells, AlphaScreen, ATP viability, primary screen (AID 461;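 active means Her2 level under about 52% in both replicate screens, with viability over 70% of control, limit read from the data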;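 on Her2 level: lower value means less Her2 protein in the cells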;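 on viability: percent of carrier control wells set as 100% viability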). To be noted: SKBR3 Her2 protein level, 18-24 h, measured here: SKBR3 viability, ATP luminescence, at 10 µM.
Assay [2] concerns the target Receptor tyrosine-protein kinase erbB-2 (Homo sapiens) (UniProt P04626). Described as above. To be noted: 18-24 h, at 10 µM, stronger effect = lower value.
A short description of assay [3]: reduced viability of SK-BR-3 breast cancer cells – cell-based, 24 h, human, pilot screen (AID 572).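 Further: compound exposure lasted between 18 and 24 h rather than exactly 24 h; 100% = carrier-treated control wells.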 To be noted: SK-BR-3 viability, CellTiter-Glo luminescence, at 10 µM, stronger effect = lower value.
Assay [4] is described as follows: HUVEC growth inhibition – cell-based, human, primary screen (AID 575;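 active means viability at or below 30% in both replicate assays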;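 further: 100% = median of untreated cell wells with 0.1% DMSO on each plate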). To be noted: HUVEC proliferation, CellTiter-Glo luminescence, 72 h; at 10 µM; stronger effect = lower value. The method, boiled down:
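Material: primary human umbilical vein endothelial cells / Schedule: 72 h exposure, 37 °C, 5% CO2, 30 min RT equilibration / Signal: ATP-based CellTiter-Glo luminescent read / Read-out basis: percent of median DMSO-control luminescence / Control set: 32 DMSO-only cell-control wells (high), 32 MePR drug-control wells (low) per plate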

A short description of assay [5]: H69AR cell proliferation blockers – human, duplicate replicates, primary screen (AID 580;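 active means viability at or under a set limit in both replicates, limit being median viability minus 3 SD, cut at about 48% in these data, passing the limit was not always enough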;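 further: 100% = mean luminescence of untreated wells and 0% = no signal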). To be noted: H69AR lung tumor cells viability, ATP luminescence, 72 h; at 10 µM; stronger effect = lower value.
Assay [6] is described as follows: MRP1 drug-resistance reversers in H69AR cells – cell-based, doxorubicin co-treatment, pilot screen (AID 601;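 active means viability loss from added drug above about 55%, and viability with drug at most 40%, in both replicates, limit read from the data, passing the limit was not always enough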). To be noted: CellTiter-Glo, 72 h, at 10 µM; for differential viability (reversal): stronger effect = higher value.
Assay [7] is described as follows: yeast transport mutant growth inhibition pilot in 384-well plates, post-Golgi transport modulator project (AID 636; in the data active means inhibition above about 31%). To be noted: absorbance 615 nm, about 18 h, stronger effect = higher value.
Assay [8] is described as follows: growth suppression of yeast trafficking mutant, preliminary HTS, modulators of trafficking downstream of Golgi apparatus project, 1536-format plate, OD 615 nm (AID 637; in the data active means inhibition above about 30%). To be noted: yeast transport mutant growth, absorbance 615 nm, 18 h; stronger effect = higher value.
Where [9] appears, read: H69AR cells + 2 uM doxorubicin, measured here: viability with 2 uM doxorubicin, stronger effect = lower value.
Setting [10] is: H69AR cells, compound alone cytotoxicity.

Molecules are shown by their SMILES. Activity calls are given as the source filed them.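 How the source made its calls, unless noted: active means viability at or below 10% of carrier control in both of two separate runs; inconclusive means viability at or below 10% in only one of the two runs; inactive means the rest.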

Sequence of Receptor tyrosine-protein kinase erbB-2 (Homo sapiens) (P04626 whole entry, looked up): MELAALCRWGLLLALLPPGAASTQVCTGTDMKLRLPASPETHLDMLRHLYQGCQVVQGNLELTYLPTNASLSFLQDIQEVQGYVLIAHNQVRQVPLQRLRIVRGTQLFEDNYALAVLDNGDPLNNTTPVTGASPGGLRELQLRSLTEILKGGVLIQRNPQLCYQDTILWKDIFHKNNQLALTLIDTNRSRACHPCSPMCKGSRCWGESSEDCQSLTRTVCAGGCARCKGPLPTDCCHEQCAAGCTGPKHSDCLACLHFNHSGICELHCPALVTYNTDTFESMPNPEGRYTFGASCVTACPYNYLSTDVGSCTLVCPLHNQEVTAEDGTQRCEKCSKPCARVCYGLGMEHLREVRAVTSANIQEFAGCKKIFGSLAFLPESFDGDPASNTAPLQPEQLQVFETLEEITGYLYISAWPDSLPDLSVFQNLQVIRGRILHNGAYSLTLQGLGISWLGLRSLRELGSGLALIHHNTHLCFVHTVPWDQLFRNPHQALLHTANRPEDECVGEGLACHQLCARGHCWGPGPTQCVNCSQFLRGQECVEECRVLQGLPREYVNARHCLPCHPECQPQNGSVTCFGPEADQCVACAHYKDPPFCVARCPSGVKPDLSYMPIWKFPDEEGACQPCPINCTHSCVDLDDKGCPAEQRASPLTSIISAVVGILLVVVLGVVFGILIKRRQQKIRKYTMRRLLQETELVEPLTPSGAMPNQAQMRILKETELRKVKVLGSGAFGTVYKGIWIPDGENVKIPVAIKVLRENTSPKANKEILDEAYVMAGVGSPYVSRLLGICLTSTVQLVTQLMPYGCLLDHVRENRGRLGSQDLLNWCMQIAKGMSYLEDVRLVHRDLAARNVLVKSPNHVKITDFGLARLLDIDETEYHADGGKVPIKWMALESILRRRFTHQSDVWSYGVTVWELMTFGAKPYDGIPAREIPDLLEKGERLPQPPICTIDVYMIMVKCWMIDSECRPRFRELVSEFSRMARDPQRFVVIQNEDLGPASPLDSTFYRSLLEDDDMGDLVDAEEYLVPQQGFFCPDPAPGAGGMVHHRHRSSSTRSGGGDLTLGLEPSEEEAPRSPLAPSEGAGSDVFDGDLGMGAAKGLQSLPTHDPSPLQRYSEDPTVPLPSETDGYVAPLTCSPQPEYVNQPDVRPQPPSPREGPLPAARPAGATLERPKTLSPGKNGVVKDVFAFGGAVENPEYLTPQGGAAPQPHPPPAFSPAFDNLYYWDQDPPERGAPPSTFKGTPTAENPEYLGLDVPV

As to `CCOC(=O)C1=C(C)NC(SC(C)=O)=NC1c1ccc(OC(C)=O)c(OC)c1` (stereo not given), the viability in assay [1] is 106%; in assay [3], 106% (inactive); in assay [4], 82.9% (inactive); in assay [5], 85.3% (inactive); in assay [6] (setting [9]), 94.5%; in assay [6] (setting [10]), 85.3%. Also, in assay [2], the Her2 level was 95.5% (inactive). Moreover, the differential viability (reversal) in assay [6] (H69AR cells + 2 uM doxorubicin) is -9.22% (inactive). The inhibition in assay [7] is -6.84% (inactive); in assay [8], -6.36% (inactive).
For `O=c1[nH]c2c(s1)C(c1ccco1)C1C3CCC(C3)C1S2` (stereo not given), the viability was 100% in assay [1]; 100% (inactive) in assay [3]; 113% (inactive) in assay [4]; 78.8% (inactive) in assay [5]; 89.3% in assay [6] (setting [9]); 78.8% in assay [6] (setting [10]). Moreover, the Her2 level in assay [2] is 80% (inactive). For the same compound, in assay [6] (H69AR cells + 2 uM doxorubicin), the differential viability (reversal) is -10.5% (inactive). The inhibition in assay [7] was -3.29% (inactive); in assay [8] it was 2.73% (inactive).
Turning to `O=C(CCC(=O)c1cccs1)NCc1ccccc1`, the viability in assay [1] was 102%; in assay [3], 102% (inactive); in assay [4] it was 98.2% (inactive); in assay [5] it was 97.8% (inactive); in assay [6] (setting [9]), 97.8%; in assay [6] (setting [10]), 97.8%. Further, the Her2 level in assay [2] is 114% (inactive). For the same compound, the differential viability (reversal) in assay [6] (H69AR cells + 2 uM doxorubicin) was -0.02% (inactive). The values for the inhibition in assay [7] and in assay [8] were -3.64% (inactive) and -2.22% (inactive), respectively.
Take `CS(=O)(=O)c1ccc2nc(NC(=O)CCC(=O)c3cccs3)sc2c1`: the viability was 91% in assay [1]; 91% (inactive) in assay [3]; 87.5% (inactive) in assay [4]; 69.8% (inactive) in assay [5]; 74.2% in assay [6] (setting [9]); 69.8% in assay [6] (setting [10]). Moreover, in assay [2], the Her2 level is 102% (inactive). Moreover, in assay [6] (H69AR cells + 2 uM doxorubicin), the differential viability (reversal) was -4.38% (inactive). The inhibition was -1.05% (inactive) in assay [7] and 4.35% (inactive) in assay [8].
Turning to `O=C(CN1C(=O)c2ccccc2C1=O)NCC1COc2ccccc2O1` (stereo not given), the viability was 98% in assay [1]; 98% (inactive) in assay [3]; 95.1% (inactive) in assay [4]; 102% (inactive) in assay [5]; 97.1% in assay [6] (setting [9]); 102% in assay [6] (setting [10]). In assay [2], the Her2 level was 110% (inactive). The differential viability (reversal) in assay [6] (H69AR cells + 2 uM doxorubicin) was 5.31% (inactive). Moreover, the inhibition in assay [7] is 2.11% (inactive); in assay [8] it was 12.5% (inactive).
On to `CCn1c(SCC(=O)c2ccc(OC)cc2)nnc1C(C)NC(=O)c1ccc(OC)cc1` (stereo not given), for which the viability is 93% in assay [1]; 93% (inactive) in assay [3]; 85.7% (inactive) in assay [4]; 88.2% (inactive) in assay [5]; 91.9% in assay [6] (setting [9]); 88.2% in assay [6] (setting [10]). For the same compound, in assay [2], the Her2 level was 106% (inactive). In addition, the differential viability (reversal) in assay [6] (H69AR cells + 2 uM doxorubicin) was -3.72% (inactive). Further, the inhibition was -1.2% (inactive) in assay [7] and -8.41% (inactive) in assay [8].
As to `COc1ccccc1NC(=O)NC1(C(=O)N2CCC(O)CC2)CCCCC1`, the viability was 103% in assay [1]; 103% (inactive) in assay [3]; 99.2% (inactive) in assay [4]; 114% (inactive) in assay [5]; 109% in assay [6] (setting [9]); 114% in assay [6] (setting [10]). The Her2 level in assay [2] is 97% (inactive). In addition, the differential viability (reversal) in assay [6] (H69AR cells + 2 uM doxorubicin) was 4.86% (inactive). Further, the inhibition was -3.9% (inactive) in assay [7] and -4.13% (inactive) in assay [8].
On to `CCOc1ccc(CNC(=O)C2CCCN(S(C)(=O)=O)C2)cc1OC` (stereo not given), for which the viability was 77% in assay [1]; 77% (inactive) in assay [3]; 102% (inactive) in assay [4]; 98.8% (inactive) in assay [5]; 90.9% in assay [6] (setting [9]); 98.8% in assay [6] (setting [10]). Further, the Her2 level in assay [2] was 133% (inactive). Further, the differential viability (reversal) in assay [6] (H69AR cells + 2 uM doxorubicin) is 7.88% (inactive). Moreover, the figures for the inhibition in assay [7] and in assay [8] were -1.67% (inactive) and 0.17% (inactive), respectively.
For the compound `COc1ccc(Cl)cc1Nc1nc(C)cc(=O)[nH]1`, the viability in assay [1] was 95%; in assay [3], 95% (inactive); in assay [4] it was 80.6% (inactive); in assay [5], 95.8% (inactive); in assay [6] (setting [9]) it was 93.7%; in assay [6] (setting [10]), 95.8%. Moreover, in assay [2], the Her2 level was 86% (inactive). For the same compound, the differential viability (reversal) in assay [6] (H69AR cells + 2 uM doxorubicin) was 2.12% (inactive). The inhibition in assay [7] was -3.68% (inactive); in assay [8], -0.97% (inactive).
For `O=C(NC12CC3CC(CC(C3)C1)C2)C1CCCN1C(=O)NC1CCCCC1` (stereo not given), the viability in assay [1] is 102%; in assay [3], 102% (inactive); in assay [4], 108% (inactive); in assay [5], 92.6% (inactive); in assay [6] (setting [9]), 76.2%; in assay [6] (setting [10]) it was 92.6%. The Her2 level in assay [2] is 113% (inactive). Besides, the differential viability (reversal) in assay [6] (H69AR cells + 2 uM doxorubicin) is 16.5% (inactive). The inhibition was -6.62% (inactive) in assay [7] and 1.5% (inactive) in assay [8].
As to `FC(F)(F)c1nnc2sc(-c3cccs3)nn12`, the viability in assay [1] is 102%; in assay [3], 102% (inactive); in assay [4] it was 93.9% (inactive); in assay [5] it was 113% (inactive); in assay [6] (setting [9]) it was 93%; in assay [6] (setting [10]), 113%. Besides, the Her2 level in assay [2] was 86.5% (inactive). The differential viability (reversal) in assay [6] (H69AR cells + 2 uM doxorubicin) is 19.7% (inactive). Also, the inhibition was -7.43% (inactive) in assay [7] and 4.6% (inactive) in assay [8].
Turning to `O=C(Nc1cccnc1)c1ccc2c(c1)C(=O)N(Cc1cccnc1)C2=O`, the viability is 96.5% in assay [1]; 96.5% (inactive) in assay [3]; 103% (inactive) in assay [4]; 102% (inactive) in assay [5]; 94.7% in assay [6] (setting [9]); 102% in assay [6] (setting [10]). In assay [2], the Her2 level was 99.5% (inactive). In addition, the differential viability (reversal) in assay [6] (H69AR cells + 2 uM doxorubicin) was 7.77% (inactive). Further, the inhibition was -2.93% (inactive) in assay [7] and -1.64% (inactive) in assay [8].
For the compound `Cc1ccccc1OCCN1C(=O)NC2(CCc3ccccc32)C1=O` (stereo not given), the viability in assay [1] is 94.5%; in assay [3], 94.5% (inactive); in assay [4] it was 92.9% (inactive); in assay [5], 82.7% (inactive); in assay [6] (setting [9]), 82.7%; in assay [6] (setting [10]), 82.7%. In addition, in assay [2], the Her2 level was 83.5% (inactive). The differential viability (reversal) in assay [6] (H69AR cells + 2 uM doxorubicin) was 0.01% (inactive). Moreover, the inhibition was -6.62% (inactive) in assay [7] and 0% (inactive) in assay [8].
In the case of `O=C1CCCC2=C1C(c1ccsc1)CC(=O)N2c1ccccc1` (stereo not given), the viability in assay [1] was 90.5%; in assay [3] it was 90.5% (inactive); in assay [4], 113% (inactive); in assay [5], 92.4% (inactive); in assay [6] (setting [9]), 95.7%; in assay [6] (setting [10]), 92.4%. Further, in assay [2], the Her2 level is 96% (inactive). Further, in assay [6] (H69AR cells + 2 uM doxorubicin), the differential viability (reversal) is -3.37% (inactive). Also, the inhibition was -3.29% (inactive) in assay [7] and -3.82% (inactive) in assay [8].
As to `CCOC(=O)N1CCC(N2CC34C=CC(O3)C(C(=O)O)C4C2=O)CC1` (stereo not given), the viability in assay [1] is 102%; in assay [3] it was 102% (inactive); in assay [4], 92.4% (inactive); in assay [5] it was 100% (inactive); in assay [6] (setting [9]), 81.8%; in assay [6] (setting [10]), 100%. The Her2 level in assay [2] was 99.5% (inactive). Besides, in assay [6] (H69AR cells + 2 uM doxorubicin), the differential viability (reversal) was 18.3% (inactive). Further, the values for the inhibition in assay [7] and in assay [8] were -3.73% (inactive) and -4.26% (inactive), respectively.
As to `COc1ccccc1-n1c(-c2cccnc2)n[nH]c1=S`, the viability was 88% in assay [1]; 88% (inactive) in assay [3]; 110% (inactive) in assay [4]; 109% (inactive) in assay [5]; 102% in assay [6] (setting [9]); 109% in assay [6] (setting [10]). In assay [2], the Her2 level was 109% (inactive). In addition, the differential viability (reversal) in assay [6] (H69AR cells + 2 uM doxorubicin) is 6.74% (inactive). The figures for the inhibition in assay [7] and in assay [8] were -0.4% (inactive) and -2.95% (inactive), respectively.
